The source made the active and inactive calls. The rule behind the calls is not given here.
How the values were obtained:
Mus musculus [1] = test: Toxicity in Swiss Webster mouse assessed as effect on neurological conditions at 200 mg/kg, po administered as single dose measured after 48 hrs; type: organism-based; conditions: in vivo
Summary of the method: (§1)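 Swiss Webster mice (21–23 g, n=3) get a single oral 200 mg/kg dose, given as in the PK study. They are inspected for toxic and sub-toxic signs per OECD guidelines (behaviour, motility, neurological state, skin, fur), and body weight is tracked 0–48 h. At 48 h, mice are euthanized and organ weights are normalized to body weight. Blood is taken for haematology and plasma biochemistry.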

Mus musculus [2] = test: Toxicity in Swiss Webster mouse assessed as effect on animal behavior at 200 mg/kg, po administered as single dose measured after 48 hrs; type: organism-based; conditions: in vivo; summary of the method: as §1
Mus musculus [3] = test: Toxicity in Swiss Webster mouse assessed as effect on motility at 200 mg/kg, po administered as single dose measured after 48 hrs; type: organism-based; conditions: in vivo; summary of the method: as §1
[4] = target: Lanosterol 14-alpha-demethylase (Trypanosoma brucei brucei (strain 927/4 GUTat10.1)) (UniProt Q385E8); test: Inhibition of Trypanosoma brucei […] CYP51 expressed in Escherichia coli using [3-3H]-obtusifoliol as substrate after 60 mins by LC-MS analysis
Lanosterol 14-alpha-demethylase (Trypanosoma brucei brucei (strain 927/4 GUTat10.1)), sequence (Q385E8 1-481): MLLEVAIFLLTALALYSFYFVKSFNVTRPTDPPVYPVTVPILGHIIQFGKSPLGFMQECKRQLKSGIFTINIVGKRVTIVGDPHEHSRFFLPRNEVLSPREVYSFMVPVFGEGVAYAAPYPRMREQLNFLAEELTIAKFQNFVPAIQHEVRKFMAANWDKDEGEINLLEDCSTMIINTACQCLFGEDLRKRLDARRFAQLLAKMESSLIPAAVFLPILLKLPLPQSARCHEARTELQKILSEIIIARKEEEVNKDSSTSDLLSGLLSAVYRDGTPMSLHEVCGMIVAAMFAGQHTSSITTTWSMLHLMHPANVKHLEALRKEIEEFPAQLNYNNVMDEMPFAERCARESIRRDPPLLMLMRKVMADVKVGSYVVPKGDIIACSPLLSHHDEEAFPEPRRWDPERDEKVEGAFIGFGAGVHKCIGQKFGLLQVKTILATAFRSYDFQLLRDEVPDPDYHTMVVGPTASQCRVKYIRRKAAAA
Summary of the method: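 Reconstituted reaction: 1 μM purified CYP51, 2 μM T. brucei NADPH-P450 reductase, 100 μM dilauroylphosphatidylcholine, isocitrate dehydrogenase/isocitrate regeneration, 50 mM K phosphate pH 7.2, 10% glycerol. [3-3H]sterol substrate at 50 μM final (eburicol for T. cruzi; obtusifoliol for T. brucei and L. infantum) with inhibitor at 1.1 μM final. Preincubate 60 s at 37 °C, start with 100 μM NADPH, run 60 min, EtOAc extraction. Gives % inhibition of 14α-demethylation, triplicate, mean ± SD.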

[5] = Maximum plasma concentration in BALB/c mouse at 25 mg/kg, po via gavage by […]; type: ADME, organism-based; set-up: dose 25 mg/kg, route oral
Summary of the method: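 Single oral gavage dose of 25 mg/kg in BALB/c mice; blood sampled at 1, 2, 4, 6, 10, 16, 24 h. Plasma is diluted in PBS with ketoconazole internal standard, extracted with 80% acetonitrile, dried and redissolved. Analysed by reversed-phase HPLC with UV at 291/250 nm, 0.1 μM detection limit. Lifetime is time until undetectable.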

Mus musculus [6] = test: Toxicity in Swiss Webster mouse assessed as effect on skin at 200 mg/kg, po administered as single dose measured after 48 hrs; type: organism-based; conditions: in vivo; summary of the method: as §1
[7] = Hepatic clearance in Sprague-Dawley rat liver microsomes at 1 uM preincubated for 5 mins followed by NADPH addition and measured after 45 mins by LC/MS/MS analysis; type: ADME, microsome
Summary of the method: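 Pooled liver microsomes at 0.5 mg/mL: human (mixed gender), male Sprague-Dawley rat, or male CD-1 mouse, with test compound at 1 μM, triplicate. In vitro t1/2 is scaled to CLint (45 mg microsomes/g liver; 45 g liver/kg scaling factor). CLhep uses well-stirred model with hepatic blood flow 21 (human), 70 (rat), 90 (mouse) mL/min/kg.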

[8] = Half life in human liver microsomes at 1 uM preincubated for 5 mins followed by NADPH addition and measured by LC/MS/MS analysis; type: ADME, microsome; conditions: microsomes, 1 µM
[9] = Drug uptake in BALB/c mouse liver at 25 mg/kg, po via gavage measured after 4 hrs post dose by […]; type: ADME, organism-based; conditions: read-out: Drug uptake
Summary of the method: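 BALB/c mice get a single oral gavage dose of 25 mg/kg; tissues are collected 4 h post-dose. About 100 mg tissue is diluted 5-fold in PBS and homogenized. Homogenate is extracted as for plasma (ketoconazole internal standard, acetonitrile extraction) and quantified by HPLC-UV at 291 nm, 0.1 μM detection limit, n=2.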

Mus musculus [10] = test: Toxicity in Swiss Webster mouse at 200 mg/kg, po administered as single dose measured after 48 hrs measured at 48 hrs post dose; type: organism-based; conditions: in vivo; summary of the method: as §1

SMILES: O=C(N[C@@H](Cn1ccnc1)c1c(F)cc(-c2ccc(F)cc2)cc1F)c1ccc(-c2nnc(-c3ccccc3)o2)cc1
- Activity (Mus musculus [1]): Non-Toxic
- Activity (Mus musculus [2]): Non-Toxic
- Activity (Mus musculus [3]): Non-Toxic
- inhibition [4]: Active
- Cmax [5]: 25 µM
- Activity (Mus musculus [6]): Non-Toxic
- CLhep predicted at 1 µM [7]: 31.1 mL/min/kg
- t1/2 [8]: 1.07 h
- concentration at 4 h [9]: 120 µM
- NOAEL (Mus musculus [10]): > 200 mg/kg

From ChEMBL document CHEMBL4257584, “Sterol 14α-Demethylase Structure-Based Optimization of Drug Candidates for Human Infections with the Protozoan Trypanosomatidae” (J Med Chem, 2018)
